The source made the active and inactive calls. No cut-off for these calls is given here.
Key:
[1] = Inhibition of c-RAF1/MEK1/ERK2 signalling pathway by SPA
Procedure, shortened: (§1)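 Incubated 120 min at room temperature, stopped with EDTA/streptavidin SPA beads, counted by scintillation. 11-point 3-fold dilutions (0.0001–10 µM), normalized to DMSO and EDTA controls; IC50 fitted.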

[2] = molecular target: Mitogen-activated protein kinase 10 (Homo sapiens) (UniProt P53779); assay: Inhibition of JNK3
Mitogen-activated protein kinase 10 (Homo sapiens), sequence (P53779 whole entry): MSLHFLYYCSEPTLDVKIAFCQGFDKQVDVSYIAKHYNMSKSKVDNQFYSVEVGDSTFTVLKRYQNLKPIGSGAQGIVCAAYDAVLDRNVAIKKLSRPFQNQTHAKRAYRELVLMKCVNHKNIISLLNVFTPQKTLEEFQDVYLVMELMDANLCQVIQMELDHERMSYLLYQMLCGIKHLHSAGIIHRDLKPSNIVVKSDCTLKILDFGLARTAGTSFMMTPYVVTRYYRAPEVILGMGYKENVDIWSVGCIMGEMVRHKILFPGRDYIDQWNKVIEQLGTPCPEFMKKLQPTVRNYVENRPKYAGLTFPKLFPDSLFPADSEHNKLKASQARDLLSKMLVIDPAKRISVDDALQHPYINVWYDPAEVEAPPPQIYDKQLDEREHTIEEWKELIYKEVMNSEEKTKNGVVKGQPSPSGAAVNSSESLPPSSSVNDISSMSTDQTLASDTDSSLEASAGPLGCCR

[3] = molecular target: Tyrosine-protein kinase Fyn (Mus musculus) (UniProt P39688); assay: Inhibition of mouse FYN at 10 uM
Tyrosine-protein kinase Fyn (Mus musculus), sequence (P39688 whole entry): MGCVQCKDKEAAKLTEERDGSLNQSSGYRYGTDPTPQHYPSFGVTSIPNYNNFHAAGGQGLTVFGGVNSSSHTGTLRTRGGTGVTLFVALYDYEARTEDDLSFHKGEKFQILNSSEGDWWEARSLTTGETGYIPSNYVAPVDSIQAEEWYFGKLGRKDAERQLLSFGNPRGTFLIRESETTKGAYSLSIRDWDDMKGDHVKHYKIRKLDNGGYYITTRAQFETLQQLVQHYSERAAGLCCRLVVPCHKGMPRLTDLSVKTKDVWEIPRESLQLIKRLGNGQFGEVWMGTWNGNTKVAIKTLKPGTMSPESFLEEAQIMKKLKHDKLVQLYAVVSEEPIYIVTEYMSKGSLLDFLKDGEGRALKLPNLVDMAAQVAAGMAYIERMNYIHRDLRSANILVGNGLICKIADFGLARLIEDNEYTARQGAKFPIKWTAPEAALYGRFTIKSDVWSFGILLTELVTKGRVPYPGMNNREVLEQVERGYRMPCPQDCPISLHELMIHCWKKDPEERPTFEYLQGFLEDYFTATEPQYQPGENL

[4] = molecular target: Proto-oncogene tyrosine-protein kinase Src (Homo sapiens) (UniProt P12931); assay: Inhibition of SRC kinase at 10 uM
Proto-oncogene tyrosine-protein kinase Src (Homo sapiens), sequence (P12931 2-536 limits assumed): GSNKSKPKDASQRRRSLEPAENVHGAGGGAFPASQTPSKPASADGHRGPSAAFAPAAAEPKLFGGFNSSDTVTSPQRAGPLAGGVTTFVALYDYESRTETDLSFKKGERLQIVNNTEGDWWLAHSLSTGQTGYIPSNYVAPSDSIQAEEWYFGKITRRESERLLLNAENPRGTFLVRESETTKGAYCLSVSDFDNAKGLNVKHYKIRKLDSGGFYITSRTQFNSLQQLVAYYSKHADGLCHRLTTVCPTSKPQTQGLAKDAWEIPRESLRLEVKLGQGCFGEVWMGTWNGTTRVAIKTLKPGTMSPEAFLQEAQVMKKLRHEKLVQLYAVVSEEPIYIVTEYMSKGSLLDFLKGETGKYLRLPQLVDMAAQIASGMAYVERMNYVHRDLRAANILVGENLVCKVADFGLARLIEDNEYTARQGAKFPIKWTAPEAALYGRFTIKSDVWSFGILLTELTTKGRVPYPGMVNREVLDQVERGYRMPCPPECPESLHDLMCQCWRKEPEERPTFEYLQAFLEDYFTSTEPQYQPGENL

[5] = molecular target: Proto-oncogene tyrosine-protein kinase LCK (Mus musculus) (UniProt P06240); assay: Inhibition of mouse LCK at 10 uM
Proto-oncogene tyrosine-protein kinase LCK (Mus musculus), sequence (P06240 2-509 limits assumed): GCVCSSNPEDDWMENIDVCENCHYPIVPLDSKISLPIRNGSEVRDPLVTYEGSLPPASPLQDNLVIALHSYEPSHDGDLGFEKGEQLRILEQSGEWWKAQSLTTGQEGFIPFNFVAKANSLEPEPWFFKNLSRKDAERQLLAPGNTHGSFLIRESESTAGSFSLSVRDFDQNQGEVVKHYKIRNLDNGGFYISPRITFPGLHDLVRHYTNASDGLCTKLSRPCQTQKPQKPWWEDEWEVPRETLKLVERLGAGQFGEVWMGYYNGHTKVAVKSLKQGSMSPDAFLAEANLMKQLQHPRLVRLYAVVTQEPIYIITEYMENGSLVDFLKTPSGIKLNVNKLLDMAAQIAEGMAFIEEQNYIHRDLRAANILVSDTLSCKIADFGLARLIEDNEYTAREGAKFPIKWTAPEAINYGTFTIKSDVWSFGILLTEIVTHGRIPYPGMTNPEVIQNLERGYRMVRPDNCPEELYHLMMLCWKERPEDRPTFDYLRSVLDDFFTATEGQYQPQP

[6] = molecular target: Tyrosine-protein kinase Lyn (Homo sapiens) (UniProt P07948); assay: Inhibition of LYN at 10 uM
Tyrosine-protein kinase Lyn (Homo sapiens), sequence (P07948 2-512 limits assumed): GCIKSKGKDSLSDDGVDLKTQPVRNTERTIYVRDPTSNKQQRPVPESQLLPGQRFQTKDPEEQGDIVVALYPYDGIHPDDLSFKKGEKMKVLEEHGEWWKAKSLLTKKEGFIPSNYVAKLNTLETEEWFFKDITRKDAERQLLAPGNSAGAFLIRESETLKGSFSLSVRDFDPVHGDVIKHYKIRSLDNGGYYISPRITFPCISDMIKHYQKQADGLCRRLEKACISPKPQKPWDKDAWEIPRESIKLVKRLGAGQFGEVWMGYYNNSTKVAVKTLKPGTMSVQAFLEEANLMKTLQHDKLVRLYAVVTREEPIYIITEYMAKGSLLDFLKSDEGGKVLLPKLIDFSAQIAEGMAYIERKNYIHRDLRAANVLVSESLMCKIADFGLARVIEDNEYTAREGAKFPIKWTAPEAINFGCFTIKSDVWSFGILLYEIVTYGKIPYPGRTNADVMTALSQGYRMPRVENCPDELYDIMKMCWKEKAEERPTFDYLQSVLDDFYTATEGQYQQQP

[7] = molecular target: MAP kinase p38 (Homo sapiens) (UniProt O15264+Q15759+Q16539+P53778); assay: Inhibition of p38; assay type: protein assay
[8] = molecular target: RAF proto-oncogene serine/threonine-protein kinase (Homo sapiens, UniProt P04049); assay: Inhibition of c-RAF; procedure, shortened: as §1
RAF proto-oncogene serine/threonine-protein kinase, sequence (P04049 whole entry): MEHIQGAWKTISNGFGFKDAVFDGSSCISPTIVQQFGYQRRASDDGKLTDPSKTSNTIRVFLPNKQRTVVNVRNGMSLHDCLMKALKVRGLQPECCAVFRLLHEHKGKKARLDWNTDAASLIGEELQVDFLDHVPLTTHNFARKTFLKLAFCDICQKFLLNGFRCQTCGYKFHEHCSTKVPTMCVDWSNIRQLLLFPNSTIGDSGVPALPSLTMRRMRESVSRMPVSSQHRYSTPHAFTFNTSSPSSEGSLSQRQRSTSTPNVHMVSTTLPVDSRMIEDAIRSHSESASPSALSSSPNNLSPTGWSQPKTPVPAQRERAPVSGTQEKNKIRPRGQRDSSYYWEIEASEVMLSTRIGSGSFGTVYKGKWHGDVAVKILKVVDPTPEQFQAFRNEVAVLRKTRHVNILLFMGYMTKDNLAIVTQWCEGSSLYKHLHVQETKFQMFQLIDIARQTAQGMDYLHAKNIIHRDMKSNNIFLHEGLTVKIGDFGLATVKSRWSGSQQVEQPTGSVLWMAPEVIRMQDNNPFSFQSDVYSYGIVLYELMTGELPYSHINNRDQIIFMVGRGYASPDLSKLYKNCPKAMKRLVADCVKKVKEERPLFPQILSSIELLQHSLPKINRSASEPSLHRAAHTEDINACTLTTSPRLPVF

[9] = molecular target: Tyrosine-protein kinase Fyn (Mus musculus, UniProt P39688); assay: Inhibition of mouse FYN
Tyrosine-protein kinase Fyn, sequence (P39688 whole entry): as the sequence (P39688 whole entry) above

Log IC50 [1] | Structure (SMILES) | other results
-5.5 | CNC(=O)c1cncc(/C=C/c2ccccc2C)c1 [GW445015X] | 
-7 | Cc1cc(-c2ccccn2)cc(C)c1/C=C/c1cncc(-c2nn[nH]n2)c1 | Activity [2]: inactive; Activity [3]: Active; Activity [4]: Active; Activity [5]: Active; Activity [6]: Active; Activity [7]: inactive
-6 | Cc1cccc(C)c1/C=C/c1cncc(C#N)c1 | 
-6.6 | CNC(=O)c1cncc(/C=C/c2c(C)cccc2C)c1 [GW445012X] | 
-6.5 | Cc1cc(-c2cccs2)cc(C)c1/C=C/c1cncc(-c2nn[nH]n2)c1 | 
-6.2 | COC(=O)c1cncc(/C=C/c2c(C)cc(O)cc2C)c1 [GW406731X] | 
-6.2 | Cc1cc(-c2ccco2)cc(C)c1/C=C/c1cncc(-c2nn[nH]n2)c1 | 
-6.4 | Cc1cc(O)cc(C)c1/C=C/c1cncc(C(=O)O)c1 | Activity [2]: inactive; IC50 [8]: 400 nM; Activity [7]: inactive
-7.1 | CNC(=O)c1cncc(/C=C/c2c(C)cccc2Cl)c1 | 
-6.6 | CNC(=O)c1cncc(/C=C/c2c(C)cc(O)cc2C)c1 | 
-7.9 | Cc1cccc(C)c1/C=C/c1cncc(-c2nn[nH]n2)c1 | Activity [2]: inactive; Activity [7]: inactive

Further lines, the compound ahead of its results:

Structure (SMILES) | Log IC50 [1] | other results
CNC(=O)c1cncc(/C=C/c2ccccc2Cl)c1 [GW445017X] | -5.7 | 
Cc1cc(O)cc(C)c1/C=C/c1cncc(C(=O)OC(C)(C)C)c1 [GW439255X] | -5.4 | 
CNC(=O)Oc1cc(C)c(/C=C/c2cncc(C(=O)N(C)C)c2)c(C)c1 | -5.1 | 
CNC(=O)Oc1cc(C)c(/C=C/c2cncc(C(=O)OC)c2)c(C)c1 | -7.5 | 
CNC(=O)Oc1cc(C)c(/C=C/c2cncc(C(N)=O)c2)c(C)c1 | -8.1 | Activity [2]: inactive; Activity [7]: inactive
CNC(=O)Oc1cc(C)c(/C=C/c2cncc(C(=O)OC(C)(C)C)c2)c(C)c1 | -7 | 
CNC(=O)c1cncc(/C=C/c2c(Cl)cccc2Cl)c1 [GW445014X] | -6.6 | 
Cc1cc(O)cc(C)c1/C=C/c1cncc(C(N)=O)c1 [GW435821X] | -6.8 | 
Cc1cc(O)cc(C)c1/C=C/c1cncc(C#N)c1 | -6.1 | 
CNC(=O)Oc1cc(C)c(/C=C/c2cncc(C(=O)NC)c2)c(C)c1 [GW432441X] | -8 | 
Cc1cc(-c2cccnc2)cc(C)c1/C=C/c1cncc(-c2nn[nH]n2)c1 | -6.2 | 
CCc1cccc(CC)c1/C=C/c1cncc(C(=O)NC)c1 [GW450241X] | -4.6 | 
CNC(=O)Oc1cc(C)c(/C=C/c2cncc(C#N)c2)c(C)c1 | -7.4 | 
CNC(=O)Oc1cc(C)c(/C=C/c2cncc(C(=O)O)c2)c(C)c1 | -8.2 | Activity [2]: inactive; Activity [7]: inactive
Cc1cc(O)cc(C)c1/C=C/c1cncc(C(=O)N(C)C)c1 [GW427984X] | -5.1 | 
Cc1cc(-c2ccsc2)cc(C)c1/C=C/c1cncc(-c2nn[nH]n2)c1 | -6 | 
Cc1cc(O)cc(C)c1/C=C/c1cncc(-c2nn[nH]n2)c1 | -8.4 | Activity [2]: inactive; IC50 [8]: 4 nM; Activity [7]: inactive; IC50 [9]: 40 nM
